ChEMBL document CHEMBL4480385, “Design, synthesis and molecular docking studies of novel N-arylsulfonyl-benzimidazoles with anti Trypanosoma cruzi activity” (Eur J Med Chem, 2019)

What was measured:
[1] = Inhibition of Trypanosoma cruzi apoenzyme form of PFK
Vero = experiment: Cytotoxicity against African green monkey Vero cells after 72 hrs by propidium iodide/fluorescein diacetate staining based flow cytometry; format: cell-based; settings: Chlorocebus sabaeus
[2] = Selectivity index, ratio of IC50 for African green monkey Vero cells to IC50 for Trypanosoma cruzi IRHOD/CO/2008/SN3 epimastigotes; format: toxicity; settings: read-out: Ratio IC50
Trypanosoma cruzi [3] = experiment: Anti-trypanosomal activity against Trypanosoma cruzi IRHOD/CO/2008/SN3 epimastigotes after 72 hrs by Neubauer hemocytometric method; format: functional, organism-based; settings: IRHOD/CO/2008/SN3, 72 h
[4] = Inhibition of Trypanosoma cruzi holoenzyme form of PFK
Trypanosoma cruzi [5] = experiment: Inhibition of PFK in Trypanosoma cruzi IRHOD/CO/2008/SN3 epimastigotes assessed as change in L-alanine excretion at IC25 after 96 hrs by 1H NMR analysis relative to control; set-up: scale not given: the % may be the effect or the level left
How it was run: (§1)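 SN3 epimastigotes (starting at 5 × 10⁵ cells/mL) were incubated with compound for 96 h at 28 °C, alongside drug-free control cultures. Cells were pelleted at 400 g for 10 min. Excreted end products in the supernatant were identified and quantified by ¹H NMR against a DSS reference signal, and compared with the controls.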

Trypanosoma cruzi [6] = experiment: Inhibition of PFK in Trypanosoma cruzi IRHOD/CO/2008/SN3 epimastigotes assessed as change in D-lactate excretion at IC25 after 96 hrs by 1H NMR analysis relative to control; set-up: scale not given: the % may be the effect or the level left; how it was run: as §1
Trypanosoma cruzi [7] = experiment: Anti-trypanosomal activity against Trypanosoma cruzi IRHOD/CO/2008/SN3 amastigotes infected in African green monkey Vero cells after 72 hrs by Giemsa-staining based microscopic analysis; format: functional, organism-based; settings: IRHOD/CO/2008/SN3, Vero
Trypanosoma cruzi [8] = experiment: Inhibition of PFK in Trypanosoma cruzi IRHOD/CO/2008/SN3 epimastigotes assessed as change in pyruvate excretion at IC25 after 96 hrs by 1H NMR analysis relative to control; set-up: scale not given: the % may be the effect or the level left; how it was run: as §1
Trypanosoma cruzi [9] = experiment: Inhibition of PFK in Trypanosoma cruzi IRHOD/CO/2008/SN3 epimastigotes assessed as change in succinate excretion at IC25 after 96 hrs by 1H NMR analysis relative to control; set-up: scale not given: the % may be the effect or the level left; how it was run: as §1
Trypanosoma cruzi [10] = experiment: Inhibition of PFK in Trypanosoma cruzi IRHOD/CO/2008/SN3 epimastigotes assessed as change in acetate excretion at IC25 after 96 hrs by 1H NMR analysis relative to control; set-up: scale not given: the % may be the effect or the level left; how it was run: as §1
[11] = Selectivity index, ratio of IC50 for African green monkey Vero cells to IC50 for Trypanosoma cruzi IRHOD/CO/2008/SN3 amastigotes infected in African green monkey Vero cells; format: toxicity; settings: read-out: Ratio IC50
Trypanosoma cruzi [12] = experiment: Potency index, ratio benznidazole IC50 to test compound IC50 for anti-trypanosomal activity against Trypanosoma cruzi IRHOD/CO/2008/SN3 epimastigotes; format: functional
How it was run: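 Epimastigotes of the SN3 strain were grown in TLM with 10% inactivated FBS at 28 °C in air. Compounds or benznidazole, dissolved in PEG:EtOH (7:3), were added at final levels of 1, 10, 25 and 50 and left for 72 h. Parasites were counted by haemocytometer. IC50 for 50% growth inhibition was fitted by PROBIT, and values are the mean of three experiments.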

Trypanosoma cruzi [13] = experiment: Potency index, ratio benznidazole IC50 to test compound IC50 for anti-trypanosomal activity against Trypanosoma cruzi IRHOD/CO/2008/SN3 amastigotes infected in African green monkey Vero cells; format: functional
How it was run: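 Vero cells were grown in RPMI with 10% inactivated FBS at 37 °C in 5% CO2. They were seeded at 1 × 10⁴ cells/well on coverslips, cultured for 2 days, then infected with metacyclic T. cruzi at 10:1 for 24 h and washed. Compounds at 1, 10, 25 and 50 were added for 72 h. Amastigotes in methanol-fixed, Giemsa-stained preparations were counted against untreated cultures.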

O=S(=O)(c1cccc(C(F)(F)F)c1)n1cnc2ccccc21
pIC50 [1]: 4.14 | IC50 (Vero): 59.8 µM | selectivity ratio [2]: 4.3 | IC50 (Trypanosoma cruzi [3]): 13.9 µM

Cc1cc(NS(=O)(=O)c2ccc(NC(=O)Cc3ccc(Cl)c(Cl)c3)cc2)n(C)n1
pIC50 [1]: 3.06 | pIC50 [4]: 2.96

COc1ccc(CC(=O)Nc2ccc(S(=O)(=O)Nc3cc(C)on3)cc2)cc1C
pIC50 [1]: 4.31 | pIC50 [4]: 4.31

CC(=O)c1ccc(S(=O)(=O)n2cnc3ccccc32)cc1
pIC50 [1]: 4.43 | IC50 (Vero): 656 µM | selectivity ratio [2]: 24.5 | IC50 (Trypanosoma cruzi [3]): 26.8 µM

Cc1cc(NS(=O)(=O)c2ccc(NC(=O)C(C)(C)c3ccc(Cl)c(Cl)c3)cc2)no1
pIC50 [1]: 4.56 | pIC50 [4]: 4.56

O=S(=O)(c1ccccc1)n1cnc2ccccc21
Activity (Trypanosoma cruzi [5]): -3.24% | pIC50 [1]: 3.95 | Activity (Trypanosoma cruzi [6]): 16.4% | IC50 (Trypanosoma cruzi [7]): 37.3 µM | IC50 (Vero): 1770 µM | selectivity ratio [2]: 196 | Activity (Trypanosoma cruzi [8]): -13.4% | Activity (Trypanosoma cruzi [9]): -16% | Activity (Trypanosoma cruzi [10]): 3.31% | IC50 (Trypanosoma cruzi [3]): 9 µM | selectivity ratio [11]: 47.3

CC(C)(C)c1ccc(S(=O)(=O)n2cnc3ccccc32)cc1
pIC50 [1]: 3.48 | Ratio IC50 (Trypanosoma cruzi [12]): 3 - 5 | IC50 (Vero): 68.5 µM | selectivity ratio [2]: 22.5 | IC50 (Trypanosoma cruzi [3]): 3 µM

Cc1cc(NS(=O)(=O)c2ccc(NC(=O)Cc3ccc(C)c(C)c3)cc2)no1
pIC50 [1]: 3.81 | pIC50 [4]: 3.81

Cc1cc(NS(=O)(=O)C2CCN(C(=O)Cc3ccc(Cl)c(Cl)c3)CC2)no1
pIC50 [1]: 4.16 | pIC50 [4]: 4.16

Cc1cc(NS(=O)(=O)c2ccc(NC(=O)Cc3ccc(Cl)c(F)c3)cc2)no1
pIC50 [1]: 2.81 | pIC50 [4]: 2.81

Cc1cc(NS(=O)(=O)c2ccc(C(=O)NCc3ccc(Cl)c(Cl)c3)cc2)no1
pIC50 [1]: 3.51 | pIC50 [4]: 3.51

CN(C)c1cccc(NS(=O)(=O)c2ccc(NC(=O)Cc3ccc(Cl)c(Cl)c3)cc2)c1
pIC50 [1]: 4.11 | pIC50 [4]: 4.11

O=C(Cc1ccc(Cl)c(Cl)c1)Nc1ccc(S(=O)(=O)Nc2nncs2)cc1
pIC50 [1]: 1.72 | pIC50 [4]: 1.72

O=[N+]([O-])c1ccc(S(=O)(=O)n2cnc3ccccc32)cc1
pIC50 [1]: 3.41 | Ratio IC50 (Trypanosoma cruzi [12]): 3 - 5 | IC50 (Vero): 347 µM | selectivity ratio [2]: 135 | IC50 (Trypanosoma cruzi [3]): 2.6 µM

Cc1cc(NS(=O)(=O)c2ccc(NC(=O)Cc3ccc(Cl)c(Cl)c3)cc2)no1
pIC50 [1]: 2.36 | pIC50 [4]: 2.36

O=C(Cc1ccc(F)c(Cl)c1)Nc1ccc(S(=O)(=O)Nc2nncs2)cc1
pIC50 [1]: 2.23 | pIC50 [4]: 2.23

O=C(Cc1ccc(F)c(Cl)c1)Nc1ccc(S(=O)(=O)Nc2nccs2)cc1
pIC50 [1]: 2.07 | pIC50 [4]: 2.07

Cc1cc(NS(=O)(=O)c2ccc(NC(=O)Cc3ccc(Cl)c(C(F)(F)F)c3)cc2)no1
pIC50 [1]: 2.96 | pIC50 [4]: 2.86

Cc1cc(NS(=O)(=O)c2ccc(NC(=O)Cc3ccc(F)c(Cl)c3)cc2)no1
pIC50 [1]: 2.66 | pIC50 [4]: 2.66

O=C(Cc1ccc(Cl)c(Cl)c1)Nc1ccc(S(=O)(=O)Nc2ccccc2)cc1
pIC50 [1]: 4.21 | pIC50 [4]: 4.21

Cc1cc(NS(=O)(=O)c2ccc(NC(=O)Cc3ccc4ccccc4c3)cc2)no1
pIC50 [1]: 3.31 | pIC50 [4]: 3.26

O=S(=O)(c1ccc(C(F)(F)F)cc1)n1cnc2ccccc21
Activity (Trypanosoma cruzi [5]): 9.92% | pIC50 [1]: 3.79 | Activity (Trypanosoma cruzi [6]): 25.8% | IC50 (Trypanosoma cruzi [7]): 24 µM | IC50 (Vero): 460 µM | selectivity ratio [2]: 74.8 | Activity (Trypanosoma cruzi [8]): 10.6% | Activity (Trypanosoma cruzi [9]): -7.22% | Activity (Trypanosoma cruzi [10]): 11.8% | IC50 (Trypanosoma cruzi [3]): 6.2 µM | selectivity ratio [11]: 19.2

Cc1cc(NS(=O)(=O)c2ccc(N(C)C(=O)Cc3ccc(Cl)c(Cl)c3)cc2)no1
pIC50 [1]: 3.16 | pIC50 [4]: 3.06

O=C(Cc1ccc(Cl)c(Cl)c1)Nc1ccc(S(=O)(=O)Nc2cccc(O)c2)cc1
pIC50 [1]: 3.26 | pIC50 [4]: 3.16

Cc1cc(N(C)S(=O)(=O)c2ccc(NC(=O)Cc3ccc(Cl)c(Cl)c3)cc2)no1
pIC50 [1]: 3.41 | pIC50 [4]: 3.41

O=C(Cc1ccc(Cl)c(Cl)c1)Nc1ccc(S(=O)(=O)Nc2cc[nH]n2)cc1
pIC50 [1]: 2.86 | pIC50 [4]: 2.86

Cc1cc(NS(=O)(=O)c2ccc(NC(=O)Cc3ccccc3)cc2)no1
pIC50 [1]: 4.31 | pIC50 [4]: 4.31

O=C(Cc1ccc(Cl)c(Cl)c1)Nc1ccc(S(=O)(=O)Nc2ccon2)cc1
pIC50 [1]: 2.11 | pIC50 [4]: 2.11

O=S(=O)(c1ccc(Cl)cc1)n1cnc2ccccc21
pIC50 [1]: 4.23 | IC50 (Vero): 122 µM | selectivity ratio [2]: 7.3 | IC50 (Trypanosoma cruzi [3]): 16.8 µM

Cc1cc(NS(=O)(=O)c2ccc(NC(=O)Cc3ccc(C)c(F)c3)cc2)no1
pIC50 [1]: 3.81 | pIC50 [4]: 3.81

Cc1cc(NS(=O)(=O)c2ccc(NC(=O)Cc3ccc(Cl)cc3)cc2)no1
pIC50 [1]: 3.21 | pIC50 [4]: 3.11

O=[N+]([O-])c1cccc(S(=O)(=O)n2cnc3ccccc32)c1
Activity (Trypanosoma cruzi [5]): -22.7% | pIC50 [1]: 3.66 | Activity (Trypanosoma cruzi [6]): -3.97% | IC50 (Trypanosoma cruzi [7]): 15.9 µM | Ratio IC50 (Trypanosoma cruzi [12]): 3 - 5 | IC50 (Vero): 648 µM | selectivity ratio [2]: 141 | Activity (Trypanosoma cruzi [8]): -30.2% | Activity (Trypanosoma cruzi [9]): -33.2% | Activity (Trypanosoma cruzi [10]): -16.6% | IC50 (Trypanosoma cruzi [3]): 4.6 µM | selectivity ratio [11]: 40.6

Cc1cc(NS(=O)(=O)c2ccc(NC(=O)CCc3ccc(Cl)c(Cl)c3)cc2)no1
pIC50 [1]: 4.06 | pIC50 [4]: 4.06

O=[N+]([O-])c1ccccc1S(=O)(=O)n1cnc2ccccc21
pIC50 [1]: 3.74 | Ratio IC50 (Trypanosoma cruzi [12]): 3 - 5 | IC50 (Vero): 120 µM | selectivity ratio [2]: 22 | IC50 (Trypanosoma cruzi [3]): 5.5 µM

Cc1cc(NS(=O)(=O)c2ccc(NC(=O)Cc3cccc(Cl)c3)cc2)no1
pIC50 [1]: 3.46 | pIC50 [4]: 3.46

O=S(=O)(c1ccc(Br)cc1)n1cnc2ccccc21
pIC50 [1]: 4.37 | IC50 (Trypanosoma cruzi [7]): 35.7 µM | IC50 (Vero): 1190 µM | selectivity ratio [2]: 50.5 | IC50 (Trypanosoma cruzi [3]): 23.5 µM | selectivity ratio [11]: 33.3

Cc1cc(NS(=O)(=O)c2ccc(NC(=O)Cc3ccc(Cl)cc3Cl)cc2)no1
pIC50 [1]: 4.21 | pIC50 [4]: 4.21

CC(=O)Nc1ccc(S(=O)(=O)n2cnc3ccccc32)cc1
Activity (Trypanosoma cruzi [5]): 6.8% | pIC50 [1]: 3.86 | Activity (Trypanosoma cruzi [6]): 25.5% | IC50 (Trypanosoma cruzi [7]): 10.1 µM | IC50 (Vero): 468 µM | Ratio IC50 (Trypanosoma cruzi [13]): 2 | selectivity ratio [2]: 65.4 | Activity (Trypanosoma cruzi [8]): 2.38% | Activity (Trypanosoma cruzi [9]): 28.3% | Activity (Trypanosoma cruzi [10]): 12.3% | IC50 (Trypanosoma cruzi [3]): 7.2 µM | selectivity ratio [11]: 45.9

Cc1cc(NS(=O)(=O)c2ccc(NC(=O)c3ccc(Cl)c(Cl)c3)cc2)no1
pIC50 [1]: 4.31 | pIC50 [4]: 4.31

Cc1cc(NS(=O)(=O)c2cccc(NC(=O)Cc3ccc(Cl)c(Cl)c3)c2)no1
pIC50 [1]: 4.21 | pIC50 [4]: 4.21

Cc1ccc(S(=O)(=O)n2cnc3ccccc32)cc1
pIC50 [1]: 4.38 | IC50 (Vero): 108 µM | selectivity ratio [2]: 4.5 | IC50 (Trypanosoma cruzi [3]): 23.8 µM

Cc1cc(C)c(C)c(S(=O)(=O)n2cnc3ccccc32)c1C
Activity (Trypanosoma cruzi [5]): 10.4% | pIC50 [1]: 3.34 | Activity (Trypanosoma cruzi [6]): 26.4% | IC50 (Trypanosoma cruzi [7]): 19 µM | Ratio IC50 (Trypanosoma cruzi [12]): 3 - 5 | IC50 (Vero): 205 µM | selectivity ratio [2]: 91.7 | Activity (Trypanosoma cruzi [8]): 10.9% | Activity (Trypanosoma cruzi [9]): -7.22% | Activity (Trypanosoma cruzi [10]): 12% | IC50 (Trypanosoma cruzi [3]): 2.2 µM | selectivity ratio [11]: 10.8

O=C(Cc1ccc(Cl)c(Cl)c1)Nc1ccc(S(=O)(=O)Nc2nccs2)cc1
pIC50 [1]: 1.61 | pIC50 [4]: 1.61

Cc1cc(NS(=O)(=O)c2ccc(NCCc3ccc(Cl)c(Cl)c3)cc2)no1
pIC50 [1]: 4.21 | pIC50 [4]: 4.21

Cc1cc(NS(=O)(=O)Cc2ccc(NC(=O)Cc3ccc(Cl)c(Cl)c3)cc2)no1
pIC50 [1]: 3.66 | pIC50 [4]: 3.66
